The pKi is the negative decadic logarithm of the Ki, by convention in mol/L. For orientation: pIC50 means the IC50 on a negative log10 scale, so that one unit is a factor of ten. The inhibition is the percentage by which the read-out fell short of the control. By logP is commonly meant a log measure of how a compound divides between an organic and an aqueous phase. As usually defined, the bioavailability is dose-corrected exposure relative to a reference, in per cent. What is called AUC(0-inf) is the area under the concentration-time curve extrapolated to infinity. As usually defined, the Cmax is the maximum level reached in the sampled fluid or tissue. Usually ED50 stands for the dose that gives a 50% effect, or the effect in half of the subjects. The term solubility denotes the dissolved amount per volume that the medium holds.

Results on 18 compounds are retold here after ChEMBL document CHEMBL4699658, “EST64454: a Highly Soluble σ Receptor Antagonist Clinical Candidate for Pain Management” (J Med Chem, 2020).

SMILES strings stand for the structures. pIC50, pKi: −log10 of the molar value. In brackets after ≈: the same amount, converted by molar mass.

Data set [1] is described as follows: Displacement of [3H]-DTG from sigma2 receptor in guinea pig brain membranes incubated for 120 mins by liquid scintillation counting method. The data set is classed as cell membranes, Cavia porcellus, Cell membrane. In short, it runs like this: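 Guinea pig brain membranes (200 μg) incubated with 10 nM [³H]-DTG in 50 mM Tris-HCl pH 8, σ1R masked with 400 nM (+)-SKF10047, at 25 °C for 120 min. Nonspecific binding defined by 10 μM haloperidol. Filtration, three washes with ice-cold 50 mM Tris-HCl pH 7.4, scintillation counting. Ki given as mean of two determinations.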
In general terms: In a radioligand displacement assay an active substance lowers the binding of a labelled ligand.

In data set [2] the target is T1, Sigma non-opioid intracellular receptor 1 (Homo sapiens, UniProt Q99720). The data set is described as follows: Displacement of [3H]-(+)-pentazocine from human sigma1 receptor expressed in HEK293 cell membranes incubated for 120 mins by liquid scintillation counting method. Also on record: species or system Cell membrane.
T1 sequence (Q99720 whole entry): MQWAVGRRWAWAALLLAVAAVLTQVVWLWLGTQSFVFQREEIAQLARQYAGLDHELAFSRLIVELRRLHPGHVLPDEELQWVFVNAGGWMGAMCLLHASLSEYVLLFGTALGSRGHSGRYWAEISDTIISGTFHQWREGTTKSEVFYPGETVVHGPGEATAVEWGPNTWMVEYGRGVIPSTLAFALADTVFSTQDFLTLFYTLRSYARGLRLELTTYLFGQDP
Data set [3] concerns the target Voltage-gated inwardly rectifying potassium channel KCNH2 (Homo sapiens, UniProt Q12809). The data set is described as follows: Inhibition of human ERG expressed in CHO cells by patch clamp assay. In kind it is cell-based. On the technique in general: In patch-clamp work, channel activity is measured electrically.
For a further data set, the species on record is Cavia porcellus. The data set is described as follows: Displacement of [3H]-DTG from sigma2 receptor in guinea pig brain membranes at 1 uM incubated for 120 mins by liquid scintillation counting method relative to control. Particulars: Cell membrane; call rule not given here.
Data set [4] in a line: Genotoxicity in Salmonella typhimurium by Ames test. The data set is classed as toxicity. Particulars: salmonella enterica subsp. enterica serovar typhimurium.
Data set [5] is described as follows: Lipophilicity, logP of compound. Particulars: octanol/water. In kind it is physicochemical. A digest of the protocol:
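Log P determined by a pHmetric technique on a GlpKa or Sirius-T3 instrument.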

The nature of data set [6]: Elimination half life in CD1 mouse at 10 mg/kg, po by HPLC-MS/MS analysis. In kind it is ADME, organism-based. The note with it: in vivo, read-out: beta t1/2 (converted). In short, it runs like this:
(§1)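 Male CD1 mice (25−30 g), groups of 16, given 10 mg/kg orally in 0.5% hydroxypropyl methylcellulose or 1 mg/kg iv in saline. Blood drawn at several times (saphenous vein or intracardiac puncture) into heparinized tubes. Plasma spun at 4 °C, stored at −80 °C, protein-precipitated and assayed by HPLC-MS/MS. Parameters from noncompartmental analysis of concentration−time curves; clearance expressed as % liver blood flow.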

Data set [7] in a line: Elimination half life in Wistar rat at 10 mg/kg, po by HPLC-MS/MS analysis. In kind it is ADME, organism-based. The note with it: in vivo, read-out: beta t1/2 (converted). A digest of the protocol: (§2)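 Male Wistar rats (250−300 g), groups of two, dosed orally at 10 mg/kg in 0.5% hydroxypropyl methylcellulose or iv at 1 mg/kg in saline. Serial blood into heparinized tubes (saphenous vein or cardiac puncture). Plasma kept at −80 °C and measured by HPLC-MS/MS after protein precipitation. Noncompartmental analysis gave parameters; clearance given as % liver blood flow.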

Data set [8] is described as follows: Oral bioavailability in CD1 mouse at 10 mg/kg by HPLC-MS/MS analysis. The data set is classed as ADME, organism-based. The note with it: in vivo. In short, it runs like this:
as §1

A short description of data set [9]: Clearance in Wistar rat at 10 mg/kg, po by HPLC-MS/MS analysis relative to liver blood flow. Particulars: in vivo. The data set is classed as ADME, organism-based.
The nature of data set [10]: Oral bioavailability in Wistar rat at 10 mg/kg by HPLC-MS/MS analysis. In kind it is ADME, organism-based. Particulars: in vivo. In short, it runs like this: as §2
The nature of data set [11]: AUC (0 to infinity) in CD1 mouse at 10 mg/kg, po by HPLC-MS/MS analysis. In kind it is ADME, organism-based. Also on record: time infinity, route oral, dose 10 mg/kg. The note with it: in vivo. In short, it runs like this: as §1
The target in data set [12] is T1, Sigma non-opioid intracellular receptor 1. The data set is described as follows: Antagonist activity at human sigma1 receptor expressed in HEK293 cell membranes assessed as ratio of Ki without phenytoin/Ki with phenytoin by [3H]-(+)-pentazocine displacement assay. The note with it: Cell membrane, filed as antagonist.
The subject of another data set is HepG2. The data set is described as follows: Toxicity in human HepG2 cells assessed as reduction in cell viability up to 100 uM by MTT assay. The data set is classed as cell-based. In short, it runs like this:
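HepG2 cells exposed to compound at up to 100 μM; viability read by MTT assay.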
(Tetrazolium dyes change colour on reduction, which living cells bring about.)

A short description of data set [13]: Cmax in CD1 mouse at 10 mg/kg, po by HPLC-MS/MS analysis. The note with it: in vivo. In kind it is ADME, organism-based. On the set-up: route oral, dose 10 mg/kg. A digest of the protocol: as §1
Data set [14] can be described thus: AUC (0 to infinity) in Wistar rat at 10 mg/kg, po by HPLC-MS/MS analysis. Particulars: in vivo. The data set is classed as ADME, organism-based. On the set-up: route oral, time infinity, dose 10 mg/kg. In short, it runs like this: as §2
In data set [15] the test system is Mus musculus. The data set is described as follows: Analgesic activity in orally dosed mouse model of intraplantar capsaicin-induced mechanical hypersensitivity-induced pain assessed as reduction in mechanical hypersensitivity. The data set is classed as functional. Particulars: po.
A short description of data set [16]: Permeability in human Caco-2 cells. The data set is classed as ADME, cell-based. Particulars: read-out: permeability.
The nature of data set [17]: Cmax in Wistar rat at 10 mg/kg, po by HPLC-MS/MS analysis. In kind it is ADME, organism-based. On the set-up: route oral, dose 10 mg/kg. Particulars: in vivo. In short, it runs like this: as §2
A short description of data set [18]: Volume of distribution at steady state in Wistar rat at 10 mg/kg, po by HPLC-MS/MS analysis. The note with it: in vivo. In kind it is ADME, organism-based. A digest of the protocol: as §2
Data set [19] relates to Mus musculus. The data set is described as follows: Analgesic activity in orally dosed mouse model of […]-induced mechanical hypersensitivity-induced pain assessed as reduction in mechanical hypersensitivity at 80 mg/kg, po. On the set-up: scale not given: the % may be the effect or the level left. The data set is classed as functional.
Data set [20] in a line: Induction of CYP450 expression in human HepaRG cells at 50 uM. In kind it is ADME, cell-based. In short, it runs like this: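 HepaRG cells exposed to compound at concentrations up to 50 μM; CYP induction assessed.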
Data set [21] in a line: Volume of distribution at steady state in CD1 mouse at 10 mg/kg, po by HPLC-MS/MS analysis. The data set is classed as ADME, organism-based. Particulars: in vivo. A digest of the protocol:
as §1

Data set [22] is described as follows: Clearance in CD1 mouse at 10 mg/kg, po by HPLC-MS/MS analysis relative to liver blood flow. The data set is classed as ADME, organism-based. Particulars: in vivo.
A short description of data set [23]: Thermodynamic solubility in pH 7.4 buffer. Particulars: read-out: Therm_solubility. In kind it is physicochemical.
A short description of data set [24]: Aqueous solubility of compound. In kind it is physicochemical.
Data set [25] is described as follows: Thermodynamic solubility in pH 2 buffer. The data set is classed as physicochemical. Particulars: read-out: Therm_solubility.

Chain of Voltage-gated inwardly rectifying potassium channel KCNH2 (Q12809 whole entry): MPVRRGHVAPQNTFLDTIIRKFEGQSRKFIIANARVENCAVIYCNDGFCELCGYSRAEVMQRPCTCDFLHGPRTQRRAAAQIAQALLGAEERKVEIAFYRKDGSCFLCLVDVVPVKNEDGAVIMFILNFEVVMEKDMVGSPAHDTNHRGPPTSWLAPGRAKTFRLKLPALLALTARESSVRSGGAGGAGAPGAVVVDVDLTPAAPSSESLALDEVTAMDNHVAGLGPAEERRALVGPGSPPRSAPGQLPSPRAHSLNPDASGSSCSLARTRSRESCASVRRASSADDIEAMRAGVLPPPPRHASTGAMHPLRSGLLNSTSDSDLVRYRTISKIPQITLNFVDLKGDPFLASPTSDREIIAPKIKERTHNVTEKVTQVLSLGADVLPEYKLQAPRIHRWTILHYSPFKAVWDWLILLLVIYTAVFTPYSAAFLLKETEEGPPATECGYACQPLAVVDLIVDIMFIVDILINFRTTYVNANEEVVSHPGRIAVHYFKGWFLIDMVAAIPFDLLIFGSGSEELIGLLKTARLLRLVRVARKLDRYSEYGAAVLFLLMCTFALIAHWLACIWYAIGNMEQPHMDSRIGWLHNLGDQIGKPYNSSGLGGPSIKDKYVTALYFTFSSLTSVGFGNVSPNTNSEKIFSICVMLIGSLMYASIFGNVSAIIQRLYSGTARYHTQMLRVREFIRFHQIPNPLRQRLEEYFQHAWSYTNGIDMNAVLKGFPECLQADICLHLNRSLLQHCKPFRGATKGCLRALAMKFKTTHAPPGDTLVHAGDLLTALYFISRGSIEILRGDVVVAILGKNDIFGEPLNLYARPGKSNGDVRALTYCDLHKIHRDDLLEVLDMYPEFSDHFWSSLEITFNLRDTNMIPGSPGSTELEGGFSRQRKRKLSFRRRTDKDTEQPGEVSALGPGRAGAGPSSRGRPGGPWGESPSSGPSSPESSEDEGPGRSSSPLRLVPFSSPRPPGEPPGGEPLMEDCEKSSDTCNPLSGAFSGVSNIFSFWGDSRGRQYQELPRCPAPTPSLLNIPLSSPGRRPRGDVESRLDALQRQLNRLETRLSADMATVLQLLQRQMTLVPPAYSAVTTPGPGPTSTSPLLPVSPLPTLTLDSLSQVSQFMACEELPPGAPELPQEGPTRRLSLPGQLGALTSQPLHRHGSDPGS

For the compound `Cc1ccccc1NC(=N)Nc1ccccc1C` [DITOLYLGUANIDINE], the negative logarithm of the Ki (pKi) in data set [1] is 7.64.
In the case of `Cc1cc(CCCN2CCOCC2)nn1-c1ccc(Cl)c(Cl)c1`, the pKi is 6.63 in data set [1] and 8.30 in [2].
With `Cc1cc(COCCN2C[C@@H](C)O[C@@H](C)C2)nn1-c1ccc(Cl)c(Cl)c1`, the pKi was 6.74 in [1] and 8.52 in data set [2].
Take `CC(=O)N1CCN(CCOCc2cc(C)n(-c3ccc(Cl)c(Cl)c3)n2)CC1`: the pKi in data set [1] is less than 6.00; in [2], 7.82. In [3], this compound had a negative-log IC50 (pIC50) of less than 5.00. Besides, in the data set filed under Cavia porcellus, the inhibition was less than 50%.
As to `Clc1ccc(-n2ccc(COCCN3CCOCC3)n2)cc1Cl`, the pKi in [1] is 6.86; in [2], 8.70.
Turning to `Cc1cc(COCCN2CCCCC2)nn1-c1ccc(Cl)c(Cl)c1`, the pKi in data set [1] is 7.55; in data set [2], 8.70.
In the case of `CC(=O)N1CCN(CCOCc2ccn(-c3ccc(F)c(F)c3)n2)CC1.Cl`, the Activity result in data set [4] is on record as “Non-Toxic”; in the data set with HepG2, “Non-Toxic”; with Mus musculus [19], 95%; in [20], “Non-Toxic”. Also, the logP in data set [5] was 1.7. The half-life in [6] is 3.4 h; in data set [7], less than 1 h. In addition, the bioavailability stood at 69% in [8] and 60% in data set [10]. In addition, the figures for the CL in data set [9] and in data set [22] were 70% and 89%, respectively. For the same compound, the values for the total exposure AUC(0-inf) in data set [11] and in [14] were 1430 ng·h/mL and 2640 ng·h/mL, respectively. Besides, the Ratio Ki in data set [12] turned out to be 0.9. Further, the Cmax in [13] stood at 771 ng/mL; in data set [17], 1180 ng/mL. Also, the pKi is less than 5.00 in data set [1] and 7.66 in data set [2]. In the data set on Mus musculus [15], the ED50 came to 33 mg/kg. In addition, the Papp in [16] is 51.5 ×10⁻⁶ cm/s. Also, the Vdss in [18] came to 1.2 L/kg; in data set [21], 4.4 L/kg. Also, in [3], the pIC50 was less than 5.00.
Consider `Cc1cc(COCCN2CCOCC2)nn1-c1ccc(Cl)c(Cl)c1`, for which the pKi in data set [1] was 6.40; in [2], 7.85.
The matching figures for `Cc1cc(COCCN2CCOCC2)nn1C1CCCC1`: less than 5.00 and 6.62.
`Cc1cc(COCCN2CCNCC2)nn1-c1ccc(Cl)c(Cl)c1` gave a pKi in [2] of 6.56.
In the case of `Cc1cc(OCCN2CCOCC2)nn1-c1ccc2ccccc2c1`, the values for the half-life in data set [6] and in data set [7] were 0.7 h and 1.2 h, respectively. Moreover, the bioavailability in [8] was 34%; in [10], 15%. Further, the CL in data set [9] turned out to be 109%; in data set [22] it was 65%. Moreover, the solubility thermodynamic in data set [23] and in data set [25] was 230 µg/mL (≈ 682 µM) each time. Also, the area under the curve AUC(0-inf) in [11] came to 958 ng·h/mL; in [14] it was 428 ng·h/mL. Moreover, the peak concentration (Cmax) in data set [13] was determined as 622 ng/mL; in [17] it was 301 ng/mL. In addition, the negative-log Ki (pKi) in data set [1] is less than 6.00. In addition, the Vdss is 2.9 L/kg in [18] and 2.2 L/kg in [21]. In addition, the Activity in the data set on Mus musculus [19] is reported as 54%. For the same compound, in data set [24], the solubility stood at 200 µg/mL (≈ 593 µM). For the same compound, the inhibition in the data set filed under Cavia porcellus is less than 50%.
As to `Cc1cc(COCCN2CCOCC2)nn1-c1ccc2ccccc2c1`, the pKi is less than 6.00 in data set [1] and 6.68 in [2]. The same compound displayed an inhibition in the data set listed under Cavia porcellus of less than 50%.
With `Cc1cc(CCCCN2CCOCC2)nn1-c1ccc(Cl)c(Cl)c1`, the results for the negative-log Ki (pKi) in data set [1] and in [2] were 6.94 and 8.05, respectively.
Take `Cc1cc(COCCN2CCCC2)nn1-c1ccc(Cl)c(Cl)c1`: the negative logarithm of the Ki (pKi) in data set [1] was 7.57; in data set [2], 8.22. The same compound had a pIC50 in data set [3] of 5.29.
Take `O=C(CCCN1CCC(O)(c2ccc(Cl)cc2)CC1)c1ccc(F)cc1` [HALOPERIDOL]: the pKi in data set [1] is 7.66.
On the same count and under the same terms, next, `CC(C)=CCN1CC[C@]2(C)c3cc(O)ccc3C[C@H]1[C@H]2C` [(+)-PENTAZOCINE]: 6.14.
`CC(=O)N1CCN(CCCOCc2cc(C)n(-c3ccc(Cl)c(Cl)c3)n2)CC1`: the negative-log Ki (pKi) in data set [1] is less than 6.00; in data set [2], 8.05. The pIC50 in [3] was 5.39. For the same compound, the inhibition in the data set filed under Cavia porcellus was less than 50%.
Turning to `CC(=O)N1CCN(CCOCc2cc(C)n(-c3ccc(F)c(F)c3)n2)CC1`, the figures for the negative-log Ki (pKi) in data set [1] and in data set [2] were less than 5.00 and 7.24, respectively. Moreover, the pIC50 in data set [3] is less than 5.00.
